# The source made the active and inactive calls. The calls are words filed in the database; no cut-off is given here.
# Columns and labels:
# [1] = biological target: T1, Interleukin-1 receptor-associated kinase 1 (Homo sapiens, UniProt P51617); test: Covalent binding affinity to recombinant IRAK1 (unknown origin) assessed as labeling at Cys302 residue site measured after 2 hrs by LC-MS analysis
# Target sequence in this assay (P51617 whole entry, looked up): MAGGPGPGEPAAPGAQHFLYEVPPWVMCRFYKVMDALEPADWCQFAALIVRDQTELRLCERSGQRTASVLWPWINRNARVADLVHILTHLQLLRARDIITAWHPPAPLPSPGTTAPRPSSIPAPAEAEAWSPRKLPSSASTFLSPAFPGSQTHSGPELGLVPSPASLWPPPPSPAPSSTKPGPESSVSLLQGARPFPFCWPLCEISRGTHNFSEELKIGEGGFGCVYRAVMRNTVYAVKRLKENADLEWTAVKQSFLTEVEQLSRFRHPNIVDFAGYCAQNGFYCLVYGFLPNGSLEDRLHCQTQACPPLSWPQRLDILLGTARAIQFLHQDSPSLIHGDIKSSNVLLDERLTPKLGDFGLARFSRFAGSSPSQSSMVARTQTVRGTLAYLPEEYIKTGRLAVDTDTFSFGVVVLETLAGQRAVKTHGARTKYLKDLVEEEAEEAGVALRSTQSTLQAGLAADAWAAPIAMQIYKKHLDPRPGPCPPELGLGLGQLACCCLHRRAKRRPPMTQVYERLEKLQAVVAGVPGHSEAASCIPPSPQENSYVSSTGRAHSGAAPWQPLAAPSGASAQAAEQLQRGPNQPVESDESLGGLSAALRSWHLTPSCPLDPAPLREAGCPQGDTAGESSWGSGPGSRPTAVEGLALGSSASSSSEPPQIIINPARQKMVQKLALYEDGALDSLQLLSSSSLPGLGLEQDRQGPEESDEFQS
# [2] = Cytotoxicity against human BCWM1 cells expressing MYD88 mutant assessed as cell killing measured after 72 hrs by CellTiter-Glo luminescent cell viability assay; assay type: functional, cell-based; conditions: BCWM1, 72 h
# Method in brief: (§1)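 Cells were exposed to inhibitors for 72 h, and viability was read by CellTiter-Glo luminescence. EC50 values were derived from dose–response curves.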
# [3] = Cytotoxicity against human MWCL1 cells expressing MYD88 mutant assessed as cell killing measured after 72 hrs by CellTiter-Glo luminescent cell viability assay; assay type: functional, cell-based; method in brief: as §1
# TMD8 = test: Cytotoxicity against human TMD8 cells expressing MYD88 mutant assessed as cell killing measured after 72 hrs by CellTiter-Glo luminescent cell viability assay; assay type: functional, cell-based; method in brief: as §1
# [4] = Cytotoxicity against human HBL1 cells expressing MYD88 mutant assessed as cell killing measured after 72 hrs by CellTiter-Glo luminescent cell viability assay; assay type: functional, cell-based; method in brief: as §1
# OCI-Ly3 = test: Cytotoxicity against human OCILY3 cells expressing MYD88 mutant assessed as cell killing measured after 72 hrs by CellTiter-Glo luminescent cell viability assay; assay type: functional, cell-based; method in brief: as §1
# OCI-Ly7 = test: Cytotoxicity against human OCILY7 cells expressing MYD88 mutant assessed as cell killing measured after 72 hrs by CellTiter-Glo luminescent cell viability assay; assay type: functional, cell-based; method in brief: as §1
# OCI-LY19 = test: Cytotoxicity against human OCILY19 cells expressing MYD88 mutant assessed as cell killing measured after 72 hrs by CellTiter-Glo luminescent cell viability assay; assay type: functional, cell-based; method in brief: as §1
# Ramos = test: Cytotoxicity against human Ramos cells expressing MYD88 mutant assessed as cell killing measured after 72 hrs by CellTiter-Glo luminescent cell viability assay; assay type: functional, cell-based; method in brief: as §1
# RPMI-8226 = test: Cytotoxicity against human RPMI-8226 cells expressing MYD88 mutant assessed as cell killing measured after 72 hrs by CellTiter-Glo luminescent cell viability assay; assay type: functional, cell-based; method in brief: as §1
# [5] = biological target: T1, Interleukin-1 receptor-associated kinase 1; test: Inhibition of desthio-biotinylated JH-XIII-39-01 probe binding to IRAK1 in human BCWM1 cells assessed as blocking of IRAK1 pulldown at 5 to 10 uM measured after 90 mins by Western blot based pulldown assay; assay type: cell-based
# Target sequence in this assay (P51617 whole entry, looked up): as above
# [6] = biological target: T1, Interleukin-1 receptor-associated kinase 1; test: Inhibition of wild-type human partial length IRAK1 (R194 to S712 residues) expressed in mammalian expression system by Kinomescan method
# Target sequence in this assay (P51617 whole entry): as the sequence (P51617 whole entry, looked up) above
# [7] = biological target: T2, Interleukin-1 receptor-associated kinase 4 (Homo sapiens, UniProt Q9NWZ3); test: Inhibition of wild-type human partial length IRAK4 (M1 to S460 residues) expressed in mammalian expression system by Kinomescan method
# T2 sequence (Q9NWZ3 whole entry): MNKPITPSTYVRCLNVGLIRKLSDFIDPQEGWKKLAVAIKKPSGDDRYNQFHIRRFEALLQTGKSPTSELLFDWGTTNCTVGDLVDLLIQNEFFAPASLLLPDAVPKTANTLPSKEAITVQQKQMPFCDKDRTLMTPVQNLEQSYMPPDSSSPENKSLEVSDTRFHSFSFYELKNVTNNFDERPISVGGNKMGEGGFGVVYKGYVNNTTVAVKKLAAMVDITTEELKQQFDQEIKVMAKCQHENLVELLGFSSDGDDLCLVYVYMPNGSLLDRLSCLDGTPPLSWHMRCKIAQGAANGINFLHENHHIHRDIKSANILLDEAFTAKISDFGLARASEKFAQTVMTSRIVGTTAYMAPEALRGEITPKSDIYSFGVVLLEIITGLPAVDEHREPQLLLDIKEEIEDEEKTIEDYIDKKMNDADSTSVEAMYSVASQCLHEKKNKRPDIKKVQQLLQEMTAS
# [8] = biological target: T1, Interleukin-1 receptor-associated kinase 1; test: Covalent binding affinity to recombinant IRAK1 (unknown origin) assessed as labeling at Cys307 residue site measured after 2 hrs by LC-MS analysis
# Target sequence in this assay (P51617 whole entry, looked up): as the sequence (P51617 whole entry, looked up) above
# [9] = biological target: T2, Interleukin-1 receptor-associated kinase 4; test: Inhibition of IRAK4 (unknown origin) using methylcoumarin-labeled peptide as substrate in presence of ATP by FRET assay
# [10] = biological target: T1, Interleukin-1 receptor-associated kinase 1; test: Covalent binding affinity to recombinant IRAK1 (unknown origin) assessed as labeling at Cys302/Cys307 residue sites at ratio 3:1 measured after 2 hrs by LC-MS analysis
# Target sequence in this assay (P51617 whole entry, looked up): as the sequence (P51617 whole entry, looked up) above
# [11] = biological target: T1, Interleukin-1 receptor-associated kinase 1; test: Inhibition of recombinant IRAK1 (unknown origin) by Invitrogen adapta assay
# Target sequence in this assay (P51617 whole entry): as the sequence (P51617 whole entry, looked up) above
# [12] = biological target: T1, Interleukin-1 receptor-associated kinase 1; test: Inhibition of desthio-biotinylated JH-XIII-39-01 probe binding to IRAK1 in human BCWM1 cells assessed as blocking of IRAK1 pulldown at 5 uM measured after 90 mins by Western blot based pulldown assay; assay type: cell-based
# Target sequence in this assay (P51617 whole entry, looked up): as the sequence (P51617 whole entry, looked up) above
# [13] = biological target: T3, Mitogen-activated protein kinase kinase kinase 19 (Homo sapiens, UniProt Q56UN5); test: Inhibition of wild-type human partial length YSK4 (T1019 to H1328 residues) expressed in mammalian expression system by Kinomescan method
# T3 sequence (Q56UN5 whole entry): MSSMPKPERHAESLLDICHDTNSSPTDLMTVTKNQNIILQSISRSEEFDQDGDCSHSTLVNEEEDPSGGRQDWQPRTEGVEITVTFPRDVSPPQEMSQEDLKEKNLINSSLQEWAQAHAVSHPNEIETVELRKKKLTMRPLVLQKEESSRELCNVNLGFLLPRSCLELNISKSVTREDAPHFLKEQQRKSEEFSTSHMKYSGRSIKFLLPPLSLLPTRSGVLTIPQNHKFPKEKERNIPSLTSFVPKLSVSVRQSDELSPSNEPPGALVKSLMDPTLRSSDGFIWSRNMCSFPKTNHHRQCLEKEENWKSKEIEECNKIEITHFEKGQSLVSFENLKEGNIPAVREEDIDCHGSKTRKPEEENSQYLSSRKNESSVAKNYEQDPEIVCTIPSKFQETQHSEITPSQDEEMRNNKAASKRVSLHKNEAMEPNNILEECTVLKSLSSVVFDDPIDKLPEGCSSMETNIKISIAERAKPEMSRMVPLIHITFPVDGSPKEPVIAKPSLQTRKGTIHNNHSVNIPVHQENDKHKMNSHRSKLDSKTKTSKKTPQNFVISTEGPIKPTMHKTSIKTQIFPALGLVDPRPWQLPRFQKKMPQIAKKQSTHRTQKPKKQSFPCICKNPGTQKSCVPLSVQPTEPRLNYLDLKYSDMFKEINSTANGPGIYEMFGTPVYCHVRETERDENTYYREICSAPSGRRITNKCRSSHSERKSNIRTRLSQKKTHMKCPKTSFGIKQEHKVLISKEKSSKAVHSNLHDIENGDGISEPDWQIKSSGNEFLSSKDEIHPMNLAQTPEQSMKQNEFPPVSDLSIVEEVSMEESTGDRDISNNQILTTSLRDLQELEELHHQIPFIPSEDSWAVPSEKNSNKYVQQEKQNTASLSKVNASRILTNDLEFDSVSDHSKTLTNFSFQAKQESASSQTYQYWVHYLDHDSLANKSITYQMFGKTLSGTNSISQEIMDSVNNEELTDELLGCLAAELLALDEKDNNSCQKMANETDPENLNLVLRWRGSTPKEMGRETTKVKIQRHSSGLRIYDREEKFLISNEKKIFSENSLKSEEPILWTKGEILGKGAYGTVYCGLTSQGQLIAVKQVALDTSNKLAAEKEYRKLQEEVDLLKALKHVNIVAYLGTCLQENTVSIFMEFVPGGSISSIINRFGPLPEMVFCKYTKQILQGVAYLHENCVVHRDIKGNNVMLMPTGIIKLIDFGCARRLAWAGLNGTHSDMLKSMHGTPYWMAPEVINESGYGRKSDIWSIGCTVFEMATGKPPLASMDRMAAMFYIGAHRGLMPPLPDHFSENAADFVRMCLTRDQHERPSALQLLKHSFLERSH
# [14] = Homo sapiens, MWCL1, 72 h, read-out: EC50
# [15] = Homo sapiens, OCI-Ly7, 72 h, read-out: EC50
# [16] = Homo sapiens, OCI-LY19, 72 h, read-out: EC50
# [17] = Homo sapiens, TMD8, 72 h, read-out: EC50
# [18] = Homo sapiens, HBL1, 72 h, read-out: EC50
# [19] = Homo sapiens, OCI-Ly3, 72 h, read-out: EC50
# [20] = Homo sapiens, Ramos, 72 h, read-out: EC50
# [21] = Homo sapiens, RPMI-8226, 72 h, read-out: EC50
SMILES,EC50 [2] [µM],"EC50 [3, 14] [µM]",EC50 (TMD8; tmd8),EC50 ([4]; hbl1),EC50 (OCI-Ly3; oci-ly3),EC50 (OCI-Ly7; [15]) [µM],EC50 (OCI-LY19; [16]) [µM],EC50 (Ramos; ramos),EC50 (RPMI-8226; rpmi-8226),EC50 (TMD8; [17]) [µM],"EC50 [4, 18] [µM]",EC50 (RPMI-8226; [21]) [µM],other results
C=CC(=O)Nc1cccc(C(=O)Nc2cccc(NC(=O)c3cccc(-c4ccn[nH]4)n3)c2)c1,12.8,29,Not Active,Not Active,Not Active,16.1,2.9,Not Active,Not Active,,,,Activity [1]: Active; inhibition [5]: Active
CN(C)C/C=C/C(=O)Nc1cccc(C(=O)Nc2ccc(Nc3nccc(-c4cccnc4)n3)cc2)c1,,,,,,,,,,,,,IC50 [6]: 0.0142 µM; IC50 [7]: > 10 µM
C=CC(=O)Nc1ccc(C(=O)Nc2ccc(NC(=O)c3cccc(-c4ccn[nH]4)n3)cc2)cc1,2.54,4.91,,,Not Active,5.16,0.71,Not Active,Not Active,5.26,14.6,,Activity [8]: Active
C=CC(=O)Nc1ccc(C(=O)Nc2cccc(NC(=O)c3cccc(-c4ccn[nH]4)n3)c2)cc1,418,,Not Active,Not Active,Not Active,,,Not Active,Not Active,,,,IC50 [9]: > 10 µM; Activity [10]: Active; EC50 ([3]; mwcl1): Not Active; EC50 (OCI-Ly7; oci-ly7): Not Active; EC50 (OCI-LY19; oci-ly19): Not Active
CC1NC(=O)NC1CCCCCC(=O)NCCOCCOCCOCCNC(=O)CCN(C)C/C=C/C(=O)Nc1cccc(C(=O)Nc2ccc(NC(=O)c3cccc(-c4ccn[nH]4)n3)cc2)c1 (stereo not given),,,,,,,,,,,,,IC50 [11]: 0.07 µM
CN(C)C/C=C/C(=O)Nc1cccc(C(=O)Nc2ccc(NC(=O)c3cccc(-c4ccn[nH]4)n3)cc2)c1,5.62,8.13,,,,7.65,1.8,,,10.6,18.2,19.8,IC50 [11]: 0.052 µM; EC50 (OCI-Ly3; [19]): 14.3 µM; EC50 (Ramos; [20]): 6.99 µM; inhibition [12]: Active
C=CC(=O)Nc1cccc(C(=O)Nc2ccc(NC(=O)c3cccc(-c4ccn[nH]4)n3)cc2)c1,1.02,3.88,,,,2.39,0.59,,,2.4,12.1,5.13,IC50 [9]: > 10 µM; IC50 [13]: 0.057 µM; Activity [1]: Active; EC50 (OCI-Ly3; [19]): 9.72 µM; EC50 (Ramos; [20]): 1.79 µM; inhibition [5]: Active
COc1cc(N2CCOCC2)ccc1NC(=O)c1cccc(-c2ccn[nH]2)n1,,,,,,,,,,,,,IC50 [6]: 0.009 µM; IC50 [7]: 0.017 µM
CCC(=O)Nc1cccc(C(=O)Nc2ccc(NC(=O)c3cccc(-c4ccn[nH]4)n3)cc2)c1,19.9,,Not Active,Not Active,Not Active,20.7,7.79,Not Active,,,,31.1,EC50 ([3]; mwcl1): Not Active

# Source: ChEMBL document CHEMBL4725474, “Discovery of a Selective, Covalent IRAK1 Inhibitor with Antiproliferative Activity in MYD88 Mutated B-Cell Lymphoma” (ACS Med Chem Lett, 2020)
